From ChEMBL document CHEMBL1145607, “Design, synthesis and evaluation of 2-phenyl-1H-benzo[d]imidazole-4,7-diones as vascular smooth muscle cell proliferation inhibitors” (Bioorg Med Chem Lett, 2008)
Activity calls are given as the source filed them. The calls are words filed in the database; no cut-off is given here.

Target: RAC-alpha serine/threonine-protein kinase (Rattus norvegicus) (UniProt P47196)
Assay: Inhibition of Akt phosphorylation in rat aortic VSMC at 1 ug/ml after 1 hr
Type: tissue-based
Conditions: Aorta
Summary of the method: (§1)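 Cultured SMCs exposed to test agent for 1 h; phosphorylated ERK and phosphorylated Akt examined by Western blot.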

Chain of RAC-alpha serine/threonine-protein kinase (Rattus norvegicus) (P47196 whole entry): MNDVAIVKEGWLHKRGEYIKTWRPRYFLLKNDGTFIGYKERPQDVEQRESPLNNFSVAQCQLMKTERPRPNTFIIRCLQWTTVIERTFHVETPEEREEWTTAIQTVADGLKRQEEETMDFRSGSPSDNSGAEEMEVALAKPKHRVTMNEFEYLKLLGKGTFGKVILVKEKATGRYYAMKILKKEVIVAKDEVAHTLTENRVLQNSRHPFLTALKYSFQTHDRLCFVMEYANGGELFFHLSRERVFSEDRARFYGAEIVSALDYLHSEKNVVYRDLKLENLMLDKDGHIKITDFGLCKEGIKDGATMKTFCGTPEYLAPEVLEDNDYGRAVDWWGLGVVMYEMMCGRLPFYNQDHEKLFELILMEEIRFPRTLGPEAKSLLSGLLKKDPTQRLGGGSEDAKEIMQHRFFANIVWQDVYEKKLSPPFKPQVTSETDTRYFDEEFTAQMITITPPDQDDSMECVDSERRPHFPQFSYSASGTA

Activity	Compound
Active	COc1ccc(SC2=C(Cl)C(=O)c3nc(-c4ccccc4)[nH]c3C2=O)cc1

Species: Rattus norvegicus
Assay: Inhibition of ERK phosphorylation in rat aortic VSMC at 1 ug/ml after 1 hr
Type: tissue-based
Conditions: Aorta
Summary of the method: as §1

Compound	Activity
COc1ccc(SC2=C(Cl)C(=O)c3nc(-c4ccccc4)[nH]c3C2=O)cc1	Active

Test system: VSMC
Assay: Effect on pRb protein expression in rat aortic VSMC at 1 ug/ml after 48 hrs by Western blot
Type: functional, tissue-based
Conditions: Aorta
Summary of the method: (§2)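 Total cell lysates from cultured SMCs treated with 1 µg/mL for 48 h; PCNA, cyclin A, cyclin D1, pRb (also cdk 2) probed by Western blot.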

Compound	Activity
COc1ccc(SC2=C(Cl)C(=O)c3nc(-c4ccccc4)[nH]c3C2=O)cc1	Active

Test system: VSMC
Assay: Effect on cyclin D1 protein expression in rat aortic VSMC at 1 ug/ml after 48 hrs by Western blot
Type: functional, tissue-based
Conditions: Aorta
Summary of the method: as §2

Compound	Activity
COc1ccc(SC2=C(Cl)C(=O)c3nc(-c4ccccc4)[nH]c3C2=O)cc1	Active

Test system: not listed separately
Assay: Cell cycle arrest in rat aortic VSMC assessed as DNA accumulation at S phase at 1 ug/ml after 48 hrs relative to control
Type: functional, cell-based
Conditions: not given
Summary of the method: (§3)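 Cultured SMCs treated with 1 µg/mL for 48 h alongside a vehicle-treated control; DNA content per cell-cycle phase analysed by flow cytometry.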

Compound	Activity
COc1ccc(SC2=C(Cl)C(=O)c3nc(-c4ccccc4)[nH]c3C2=O)cc1	22.4%

Test system: not listed separately
Assay: Cell cycle arrest in rat aortic VSMC assessed as DNA accumulation at G2/M phase at 1 ug/ml after 48 hrs relative to control
Type: functional, cell-based
Conditions: not given
Summary of the method: as §3

Compound	Activity
COc1ccc(SC2=C(Cl)C(=O)c3nc(-c4ccccc4)[nH]c3C2=O)cc1	8%

Test system: not listed separately
Assay: Down-regulation of PCNA protein expression in rat aortic VSMC at 1 ug/ml after 48 hrs by Western blot
Type: functional, tissue-based
Conditions: Aorta
Summary of the method: as §2

Compound	Activity
COc1ccc(SC2=C(Cl)C(=O)c3nc(-c4ccccc4)[nH]c3C2=O)cc1	Active

Test system: not listed separately
Assay: Antiproliferative activity against PDGF-induced rat aortic VSMC by colorimetric assay
Type: functional, tissue-based
Conditions: Aorta
Summary of the method: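 Rat aortic SMCs stimulated with PDGF; inhibition of proliferation read by a colorimetric assay; IC50 values determined by comparison to mycophenolic acid as standard agent.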

Compound	IC50
Cc1ccc(NC2=C(Cl)C(=O)c3nc(-c4ccccc4)[nH]c3C2=O)cc1	3 µM
CCOc1ccc(NC2=C(Cl)C(=O)c3nc(-c4ccccc4)[nH]c3C2=O)cc1	50 µM
O=C1C(Cl)=C(Nc2ccc(Br)cc2)C(=O)c2[nH]c(-c3cccnc3)nc21	50 µM
O=C1C(Cl)=C(Sc2ccc(Cl)cc2)C(=O)c2[nH]c(-c3ccccn3)nc21	4 µM
COc1c(C)c2c(c(O)c1C/C=C(\C)CCC(=O)O)C(=O)OC2 [MYCOPHENOLIC ACID]	1 µM
O=C1C(Cl)=C(Nc2ccccc2)C(=O)c2[nH]c(-c3ccccc3)nc21	4 µM
Cc1ccc(NC2=C(Cl)C(=O)c3nc(-c4ccccn4)[nH]c3C2=O)cc1	50 µM
O=C1C(Cl)=C(Nc2ccc(C(F)(F)F)cc2)C(=O)c2[nH]c(-c3ccccc3)nc21	9.4 µM
Cc1cccc(SC2=C(Cl)C(=O)c3nc(-c4ccccc4)[nH]c3C2=O)c1	2 µM
O=C1C(Cl)=C(Sc2ccc(Br)cc2)C(=O)c2[nH]c(-c3ccccc3)nc21	1.5 µM
O=C1C(Cl)=C(Nc2ccc(F)cc2)C(=O)c2[nH]c(-c3ccncc3)nc21	50 µM
O=C1C(Cl)=C(Sc2ccc(Br)cc2)C(=O)c2[nH]c(-c3ccccn3)nc21	12 µM
O=C1C(Cl)=C(Nc2ccc(OC(F)(F)F)cc2)C(=O)c2[nH]c(-c3ccccc3)nc21	1.5 µM
COc1ccc(SC2=C(Cl)C(=O)c3nc(-c4ccccn4)[nH]c3C2=O)cc1	4.2 µM
COc1ccc(NC2=C(Cl)C(=O)c3nc(-c4cccnc4)[nH]c3C2=O)cc1	42 µM
CCc1ccc(NC2=C(Cl)C(=O)c3nc(-c4ccccc4)[nH]c3C2=O)cc1	10.7 µM
Cc1ccc(SC2=C(Cl)C(=O)c3nc(-c4ccccn4)[nH]c3C2=O)cc1	2.5 µM
O=C1C(Cl)=C(Nc2ccc(C(F)(F)F)cc2)C(=O)c2[nH]c(-c3ccccn3)nc21	1 µM

Compound	IC50
O=C1C(Cl)=C(Sc2ccccc2)C(=O)c2[nH]c(-c3ccccc3)nc21	1.5 µM
O=C1C(Cl)=C(Nc2ccc(Br)cc2)C(=O)c2[nH]c(-c3ccncc3)nc21	100 µM
O=C1C(Cl)=C(Nc2ccc(F)cc2)C(=O)c2[nH]c(-c3cccnc3)nc21	21 µM
O=C1C(Cl)=C(Nc2ccc(F)cc2)C(=O)c2[nH]c(-c3ccccn3)nc21	9.4 µM
O=C1C(Cl)=C(Nc2ccc(Cl)cc2)C(=O)c2[nH]c(-c3ccccn3)nc21	12.1 µM
COc1ccc(NC2=C(Cl)C(=O)c3nc(-c4ccccn4)[nH]c3C2=O)cc1	20 µM
O=C1C(Cl)=C(Nc2ccc(Cl)cc2)C(=O)c2[nH]c(-c3cccnc3)nc21	20 µM
Cc1ccc(NC2=C(Cl)C(=O)c3nc(-c4ccccc4)[nH]c3C2=O)cc1C	3 µM
COc1ccc(NC2=C(Cl)C(=O)c3nc(-c4ccncc4)[nH]c3C2=O)cc1	50 µM
O=C1C(Cl)=C(Nc2ccc(OC(F)(F)F)cc2)C(=O)c2[nH]c(-c3ccccn3)nc21	20 µM
COc1ccc(SC2=C(Cl)C(=O)c3nc(-c4ccccc4)[nH]c3C2=O)cc1	1 µM
O=C1C(Cl)=C(Nc2ccc(Cl)cc2)C(=O)c2[nH]c(-c3ccncc3)nc21	25 µM
O=C1C(Cl)=C(Nc2ccc(Cl)cc2)C(=O)c2[nH]c(-c3ccccc3)nc21	5.3 µM
COc1ccc(NC2=C(Cl)C(=O)c3nc(-c4ccccc4)[nH]c3C2=O)cc1	2 µM
O=C1C(Cl)=C(Nc2ccc(Br)cc2)C(=O)c2[nH]c(-c3ccccn3)nc21	6.5 µM
O=C1C(Cl)=C(Sc2ccc(O)cc2)C(=O)c2[nH]c(-c3ccccc3)nc21	2 µM
CCc1ccc(SC2=C(Cl)C(=O)c3nc(-c4ccccn4)[nH]c3C2=O)cc1	7 µM
Cc1ccc(SC2=C(Cl)C(=O)c3nc(-c4ccccc4)[nH]c3C2=O)cc1	1 µM

Test system: VSMC
Assay: Antiproliferative activity against PDGF-induced rat aortic VSMC assessed as cell density at 1 ug/ml after 48 hrs by phase-contrast microscope
Type: functional, cell-based
Conditions: not given
Summary of the method: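 Cultured rat aortic SMCs exposed to 1 µg/mL test agent or DMSO vehicle alone for 48 h; cell density judged by observation and photography under a phase-contrast microscope.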

Compound	Activity
COc1ccc(SC2=C(Cl)C(=O)c3nc(-c4ccccc4)[nH]c3C2=O)cc1	Active

Test system: not listed separately
Assay: Down-regulation of cyclin A protein expression in rat aortic VSMC at 1 ug/ml after 48 hrs by Western blot
Type: functional, tissue-based
Conditions: Aorta
Summary of the method: as §2

Compound	Activity
COc1ccc(SC2=C(Cl)C(=O)c3nc(-c4ccccc4)[nH]c3C2=O)cc1	Active

Test system: not listed separately
Assay: Cell cycle arrest in rat aortic VSMC assessed as DNA accumulation at G0/G1 phase at 1 ug/ml after 48 hrs relative to control
Type: functional, cell-based
Conditions: not given
Summary of the method: as §3

Compound	Activity
COc1ccc(SC2=C(Cl)C(=O)c3nc(-c4ccccc4)[nH]c3C2=O)cc1	59.6%
